pIC50, pKi: −log10 of the molar value. The source made the active and inactive calls. The calls are words filed in the database; no cut-off is given here.
Columns and labels:
[1] = molecular target: Cyclin-dependent kinase 4/cyclin D1 (Homo sapiens, UniProt P11802); assay: Inhibition of human CDK4/cyclin D1 by ELISA; type: protein-complex assay
[2] = molecular target: T1, Glycogen synthase kinase-3 beta (Homo sapiens, UniProt P49841); assay: Inhibition of human recombinant GSK3-beta at 1 uM by ELISA
In short: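 Recombinant human GSK3β (500 ng) with human tau-441 (1 μg) as substrate, in a 20 μL reaction with 10× kinase buffer stock (200 mM Tris-HCl pH 7.4, 100 mM MgCl2, 5 mM DTT) and ATP added from a 100 μM stock. Incubated 30 °C for 45 min. Phospho-tau pS396 measured by immunoassay at A450. Controls were DMSO and no-ATP.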
Target sequence in this assay (P49841 whole entry, looked up): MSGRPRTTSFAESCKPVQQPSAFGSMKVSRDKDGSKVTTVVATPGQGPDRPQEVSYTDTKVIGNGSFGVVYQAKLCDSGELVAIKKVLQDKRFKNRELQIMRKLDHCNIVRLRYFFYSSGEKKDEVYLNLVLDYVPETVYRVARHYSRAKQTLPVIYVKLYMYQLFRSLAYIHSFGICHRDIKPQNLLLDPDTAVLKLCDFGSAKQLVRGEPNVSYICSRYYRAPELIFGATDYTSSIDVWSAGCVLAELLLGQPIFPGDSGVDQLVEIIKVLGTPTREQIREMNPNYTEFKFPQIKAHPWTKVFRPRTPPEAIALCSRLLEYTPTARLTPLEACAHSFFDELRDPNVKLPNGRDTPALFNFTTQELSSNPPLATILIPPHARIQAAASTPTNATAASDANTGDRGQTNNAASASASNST

[3] = molecular target: Cyclin-dependent kinase 2/cyclin A (Homo sapiens, UniProt P24941); assay: Inhibition of human CDK2/Cyclin A by ELISA; type: protein-complex assay
[4] = Toxicity in Zebrafish embryos assessed as induction of eyeless phenotype during gastrulation at 25 uM after 3 days; type: tissue-based, Danio rerio, Embryo; conditions: in vivo, 72 h
In short: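 FLK-1:EGFP transgenic zebrafish embryos, six per well in 200 μL Holtfreter's buffer. Compound added at dome stage and embryos kept in compound solution up to 7 days. Heads examined at 1 and 3 dpf for eye phenotype. LiCl comparison: 0.3 M for 10 min, then buffer.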

[5] = molecular target: T1, Glycogen synthase kinase-3 beta; assay: Inhibition of human recombinant GSK3-beta at 1 uM by ATP competitive assay
In short: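 Recombinant human GSK3β (60 ng) with tau-441 (400 ng) in 10× buffer stock (200 mM Tris-HCl pH 7.4, 100 mM MgCl2, 5 mM DTT). Inhibitor at 1 μM final, ATP varied, 20 μL, 30 °C for 45 min. Tau pS396 measured by immunoassay at A450. Activity (% of control) versus [ATP] fitted to a simple competitive-inhibition equation to give apparent Ki.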
Target sequence in this assay (P49841 whole entry): as the sequence (P49841 whole entry, looked up) above

[6] = molecular target: T1, Glycogen synthase kinase-3 beta; assay: Inhibition of human recombinant GSK3-beta
In short: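 10× kinase buffer stock was 200 mM Tris-HCl pH 7.4, 100 mM MgCl2, 5 mM DTT; ATP added from a 100 μM stock. Incubated 30 °C for 45 min. Tau pS396 read by immunoassay at A450. DMSO and no-ATP controls were run. IC50 taken from activity curves.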
Target sequence in this assay (P49841 whole entry): as the sequence (P49841 whole entry, looked up) above

Cyclin-dependent kinase 4/cyclin D1, sequence (P11802 whole entry): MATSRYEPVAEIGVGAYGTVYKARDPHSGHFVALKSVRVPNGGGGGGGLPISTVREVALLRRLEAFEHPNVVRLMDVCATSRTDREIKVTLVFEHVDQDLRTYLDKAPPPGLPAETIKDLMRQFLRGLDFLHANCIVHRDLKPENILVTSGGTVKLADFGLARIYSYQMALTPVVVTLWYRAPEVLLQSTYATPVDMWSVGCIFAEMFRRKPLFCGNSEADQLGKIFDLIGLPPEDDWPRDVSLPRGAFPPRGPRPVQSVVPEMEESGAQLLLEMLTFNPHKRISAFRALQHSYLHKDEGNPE
Cyclin-dependent kinase 4/cyclin D1, sequence (P24385 whole entry, further chain): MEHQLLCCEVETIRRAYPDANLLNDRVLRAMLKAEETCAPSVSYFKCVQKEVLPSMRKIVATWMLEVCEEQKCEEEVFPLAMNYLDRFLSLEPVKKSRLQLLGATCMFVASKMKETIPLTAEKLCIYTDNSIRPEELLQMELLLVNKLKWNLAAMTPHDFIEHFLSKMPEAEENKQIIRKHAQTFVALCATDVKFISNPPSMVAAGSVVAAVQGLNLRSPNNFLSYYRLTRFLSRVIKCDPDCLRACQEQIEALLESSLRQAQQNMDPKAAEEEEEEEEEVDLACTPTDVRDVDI

Row | Compound | Activity [2] | also measured
1 | Cn1cc(C2=C(c3ccc(Cl)cc3Cl)C(=O)NC2=O)c2ccccc21 [SB-216763] | Active | pIC50 [1]: 4.49; pIC50 [3]: 6.57; Activity [4]: Not Active
2 | COC(=O)c1ccc2c3c(c(CC(C)OCc4ccccc4)cc2c1)C(=O)NC3=O (stereo not drawn) | Active | –
3 | COC(=O)c1ccc2c3c(c(C)c(C)c2c1)C(=O)NC3=O | Active | –
4 | COc1cc2c(C)cc3c(c2cc1OC)C(=O)NC3=O | Active | pIC50 [1]: 4.80; pKi [5]: 6.59; pIC50 [3]: 6.10; pIC50 [6]: 6.57; Activity [4]: Active
5 | COC(=O)c1ccc2cc(CC(C)C)c3c(c2c1)C(=O)NC3=O | Active | –
6 | COC(=O)c1cccc2c3c(c(C(C)C)cc12)C(=O)NC3=O | Active | –
7 | CCCc1cc2c(C(=O)OC)cccc2c2c1C(=O)NC2=O | Active | –
8 | Cc1cc2ccccc2c2c1C(=O)NC2=O | Active | –
9 | COc1ccc2cc(C)c3c(c2c1)C(=O)NC3=O | Active | –
10 | COC(=O)c1ccc2c3c(c(CCO)cc2c1)C(=O)NC3=O | Active | –
11 | COC(=O)c1ccc2c3c(c(CC(C)C)cc2c1)C(=O)NC3=O | Active | –
12 | CCc1cc2cc(C(=O)OC)ccc2c2c1C(=O)NC2=O | Active | –
13 | CCc1cc2ccc(C(=O)OC)cc2c2c1C(=O)NC2=O | Active | –
14 | CCc1cc2c(C(=O)OC)cccc2c2c1C(=O)NC2=O | Active | –
15 | COC(=O)c1ccc2c3c(c(CC(C)O)cc2c1)C(=O)NC3=O (stereo not drawn) | Active | –
16 | COC(=O)c1cccc2c3c(c(CC(C)C)cc12)C(=O)NC3=O | Active | pIC50 [1]: 5.22; pIC50 [6]: 6.31
17 | CCc1c(C)c2c(c3cc(C(=O)OC)ccc13)C(=O)NC2=O | Active | –
18 | COC(=O)c1ccc2c3c(c(CCOCc4ccccc4)cc2c1)C(=O)NC3=O | Active | –
19 | CCc1cc2c(c3cc(OC)c(OC)cc13)C(=O)NC2=O | Active | pIC50 [1]: 4.72; pIC50 [6]: 7.04; Activity [4]: Not Active
20 | COC(=O)c1ccc2c3c(c(C(C)C)cc2c1)C(=O)NC3=O | Active | –
21 | COC(=O)c1ccc2cc(C)c3c(c2c1)C(=O)NC3=O | Active | –
22 | COC(=O)c1ccc2cc(C(C)C)c3c(c2c1)C(=O)NC3=O | Active | –
23 | COC(=O)c1cccc2c3c(c(C)c(C)c12)C(=O)NC3=O | Active | –
24 | COC(=O)c1cccc2c3c(c(C)cc12)C(=O)NC3=O | Active | –
25 | Cc1cc2ccc(Cl)cc2c2c1C(=O)NC2=O | Active | –

Source: ChEMBL document CHEMBL1154759, “Benzo[e]isoindole-1,3-diones as potential inhibitors of glycogen synthase kinase-3 (GSK-3). Synthesis, kinase inhibitory activity, zebrafish phenotype, and modeling of binding mode” (J Med Chem, 2010)
